Screening results: PubChem, Johns Hopkins Ion Channel Center
Shown are actives, neighbours in structure and some others; about 3.8% of the full set was active somewhere.
KCNK3 inh – human KCNK3 channel inhibition, primary screen; O14649; CHO-KCNK3 thallium flux, FluxOR fluorescence; hits give low values; B-score at 10 µM; 340,000 compounds, 0.84% hits;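 active means B-score under library mean minus 4 SD, starting fluorescence ratio at most library mean plus 5 SD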;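 further: more negative B-score means stronger inhibition of thallium flux through KCNK3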
Target sequence (O14649 whole entry, looked up): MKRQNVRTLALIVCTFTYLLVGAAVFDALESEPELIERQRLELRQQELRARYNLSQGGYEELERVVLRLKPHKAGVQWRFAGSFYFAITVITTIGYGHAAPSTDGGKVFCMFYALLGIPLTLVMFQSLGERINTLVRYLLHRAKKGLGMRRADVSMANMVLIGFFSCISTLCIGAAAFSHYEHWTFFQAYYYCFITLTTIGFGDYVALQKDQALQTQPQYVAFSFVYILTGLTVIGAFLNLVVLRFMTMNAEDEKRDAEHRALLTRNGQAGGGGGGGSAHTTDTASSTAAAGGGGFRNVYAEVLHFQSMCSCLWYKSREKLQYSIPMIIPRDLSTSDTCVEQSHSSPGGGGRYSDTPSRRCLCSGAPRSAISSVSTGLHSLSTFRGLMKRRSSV
hERG protect – hERG (human) protection from proarrhythmic block | activation (rescue from dofetilide block), less the hit threshold, % at 10 µM | Q12809 | CHO-hERG, FluxOR thallium flux, dofetilide IC70 present | 310,000 compounds, 0.51% hits;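 active means activation above the mean of controls blocked by dofetilide plus 5 SD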;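 further: thallium influx through hERG after potassium depolarization seen as dye fluorescence rise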
KCNQ1 inh – human KCNQ1 channel inhibition | P51787 | CHO-K1 KCNQ1, FluxOR thallium flux fluorescence; hits give high values | B-score at 10 µM | 310,000 compounds, 1.3% hits | AID 2642;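 active means compounds whose thallium flux B-score, printed positive for inhibition, exceeds three library SD while starting fluorescence stays within three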;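 further: channel opened by potassium depolarization with thallium stimulus after 20 min compound exposure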
KCNK9 inh – inhibitors of human KCNK9 two-pore domain potassium channel | Q9NPC2 | HEK293 KCNK9, FluxOR thallium flux fluorescence; hits give low values | B-score at 10 µM | 310,000 compounds, 1.2% hits;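 active means ratio B-score over 3 SD below the library mean, with starting fluorescence within 5 SD of its mean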;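 further: negative B-score means less thallium flux so channel inhibition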
Kir21 block – blocks the mouse Kir2.1 inward-rectifier potassium channel | P35561 | HEK293-Kir2.1, FluxOR thallium flux fluorescence; hits give low values | B-score at 10 µM | 310,000 compounds, 0.85% hits | AID 1672;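 active means fluorescence ratio B-score at or below minus 3 SD of library scores, with starting-brightness B-score within 2 SD, cut at about -4.2 in these data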;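 further: channel flux triggered by added potassium and thallium sulfate stimulus; B-score of peak minus minimum fluorescence over baseline after thallium stimulus; more negative B-score means stronger Kir2.1 block with less thallium influx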
KCNQ1 act – human KCNQ1 channel potentiation or activation | P51787 | CHO-K1 KCNQ1, thallium flux FluxOR fluorescence; hits give high values | B-score at 10 µM | 310,000 compounds, 0.35% hits;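 active means fluorescence ratio B-score, a plate-corrected score, at least three library SD, with initial intensity B-score within 5 SD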
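Assay system: CHO-K1 cells stably expressing KCNQ1; Medium: assay buffer with matched DMSO; Also added: K+/Tl+ depolarizing stimulus; Dosing: single dose; Timing: dye 90 min, compound 20 min, room temperature; Measured by: kinetic FluxOR thallium fluorescence, 10-s 1-Hz baseline, 110-s post-stimulus read; Read-out: peak-minus-minimum fluorescence over initial fluorescence, negative-control normalized, B-scored.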
Starred values were filed as active, the others as inactive; i = inactive; x = no result shown.

SMILES | KCNK3 inh | hERG protect | KCNQ1 inh | KCNK9 inh | Kir21 block | KCNQ1 act
CC(NC(=O)CCc1nc2cc(S(=O)(=O)N3CCOCC3)ccc2n1C)c1ccc(S(N)(=O)=O)cc1 (stereo not given) | i | -5 | i | i | 1.1 | i
CC(C)COc1ccc(C/C(N)=N/n2cnnc2)cc1 | i | -13 | i | i | -0.23 | i
O=C(NN=C1CCCC1)c1[nH]c2ccc(Cl)cc2c1-c1ccccc1 | i | -10 | 6* | i | -1.8 | i
C[C@H](CO)N1C[C@H](C)[C@@H](CN(C)S(=O)(=O)c2cccs2)Oc2ccc(NS(=O)(=O)c3ccccc3)cc2C1=O | i | x | x | x | x | x
OCCOCCN1CCN(C2=Nc3ccccc3Sc3ccccc32)CC1 | i | x | i | i | -0.6 | i
CCCc1nc(SCC(=O)Nc2cc(Cl)ccc2OC)c2c(=O)n(C)c(=O)n(C)c2n1 | x | -10 | i | i | 0.25 | 14*
OCCN1CCN(CC/C=C2/c3ccccc3Sc3ccc(C(F)(F)F)cc32)CC1 | i | -19 | i | i | -5.4* | i
Cc1nc(SCC(=O)c2cccs2)c2oc3ccccc3c2n1 | i | -16 | 10* | i | -0.45 | i
CCOc1ccc(OCc2ccc(C(=O)N3CCOCC3)cc2)cc1 | i | -9 | i | i | 0.15 | i
COC(=O)c1ccc(CN2CCN(CCC(C)C)C(CCO)C2)cc1 (stereo not given) | i | -18 | 6* | i | -0.27 | i
COc1cccc(CN(CC(=O)NC2CCCC2)C(=O)Cn2nnc(-c3cccs3)n2)c1 | i | 32* | i | i | -0.8 | i
COC(=O)C1=C(C(=O)OC)[C@@H]2N(C)c3ccccc3[C@@]23C[C@@H](C(=O)OC)N(C(=O)c2ccc(Br)cc2)C3=N1 | i | -8 | i | i | -2.4 | 30*
CCN1/C(=C/C(C)=C/c2sc3ccccc3[n+]2CC)Sc2ccccc21 | -15* | -26 | i | i | 1.8 | i
Cc1ccc(-c2cccc(C3CC=CC4C3C(=O)N(Cc3ccccc3)C4c3ccc4ccccc4c3)c2)cc1 (stereo not given) | i | 8.4* | i | i | -0.05 | i
O=C(c1ccc(-c2ccccc2Cl)o1)N1CCCCCCC1 | i | x | x | x | x | x
c1ccc(-c2ccccc2OCCCCn2ccnc2)cc1 | i | -12 | i | i | -4.8* | i
O=C(COc1ccc(Cl)cc1Cl)NC(=S)N1CCCc2ccccc21 | i | 13* | i | i | 0.04 | i
C=CCn1c(C)cc(C(=O)COC(=O)CCc2cc(OC)c(OC)c(OC)c2)c1C | i | x | x | x | x | x
CSC(=S)N/N=C(\C)c1ccccc1 | i | 20* | i | i | 0.03 | 45*
Cc1ccc(NC(=O)c2cccc(OCc3c(C)noc3C)c2)c(C)c1 | i | -11 | i | i | 0.03 | i
O=S(=O)(NCc1cccnc1)c1ccc2ccccc2c1 | i | -7 | i | i | -0.38 | i
CSCc1ccc(C(=O)NCc2ccc(F)cc2)cc1 | i | -7 | i | i | -0.72 | i
Cc1ccc(NC(=O)c2ccc(OC(=O)COc3ccc(Cl)cc3C)cc2)cc1 | i | -4 | i | i | 0.54 | i
CCN(CC)CCCNc1nc2cc(OC)c(OC)cc2c2nc(-c3cccnc3)nn12 | i | -7 | 11* | i | 0.03 | i
Cc1cc(C)n(CCC(=O)N/N=C/c2ccc(Br)c([N+](=O)[O-])c2)n1 | i | -17 | 6* | i | -0.02 | i
SMILES | KCNK3 inh | hERG protect | KCNQ1 inh | KCNK9 inh | Kir21 block | KCNQ1 act
O=C(NCC(c1ccco1)N1CCc2ccccc2C1)c1cccc(F)c1 (stereo not given) | i | -13 | i | i | -1.9 | i
CN(C(=S)NC(=O)C12CC3CC(CC(C3)C1)C2)c1ccc(O)cc1 | i | x | x | x | x | x
O=c1ccccn1CCOc1ccccc1Cl | i | 5.3* | i | i | -0.05 | i
CC(C)(O)c1[nH]c2ccc(C#N)cc2c1C(C)(C)O | x | -5 | i | i | 0.49 | i
CN(C)CCNC(=O)/C(=C/c1ccc(-c2ccc(Cl)cc2Cl)o1)NC(=O)c1ccccc1 | i | -21 | i | i | -5.6* | i
CC1CCCCN1C(=O)c1ccc(Br)o1 (stereo not given) | i | -7 | i | i | -0.1 | i
Cc1cccc2sc(NC(=O)CN(C)S(=O)(=O)c3ccc(Br)s3)nc12 | -9.9* | -6 | i | i | 0.95 | i
CN(C)c1cccc(C(=O)NNC(=O)CN2C(=O)C3CC=CCC3C2=O)c1 (stereo not given) | i | x | x | x | x | x
COc1cc2nc(Nc3ccc(F)cc3)nc(N)c2cc1OC | i | -5 | i | i | -5.9* | i
CC1(c2ccccc2)NC(=O)N(CC(=O)Nc2ccc(N3CCOCC3)cc2N2CCOCC2)C1=O (stereo not given) | i | -10 | i | i | -1.4 | i
O=C(NCCN1CCOCC1)c1cccc(S(=O)(=O)N2CCCC2)c1 | i | -3 | i | i | 0.84 | i
c1ccc(-c2nc(N3CCNCC3)nc3ccccc23)cc1 | i | -11 | i | i | -7.2* | i
O=C(Cn1nc(-c2ccccc2)c2ccccc2c1=O)Nc1ccc(O)cc1 | i | 15* | i | i | 0.62 | i
CN(C)CCCNC(=O)C[C@H]1C[C@H](C(=O)N2CCOCC2)[C@@]2(C)c3[nH]c4cc(-c5ccco5)ccc4c3CCN2C1=O | i | x | x | x | x | x
CC(C)Cc1ccc(C(C)C(N)=NCCc2ccccc2)cc1 (stereo not given) | i | -22 | 9* | i | -7.5* | i
c1csc(CCNc2ncnc3sc4c(c23)CCC4)c1 | -8.7* | -18 | i | i | 0.77 | i
COc1ccc(-c2noc(CCC(=O)N3CCN(c4cccc(C)c4C)CC3)n2)cc1 | i | x | x | x | x | x
CC(C)(C)OC(=O)NCCCCCc1nnc(SCC(N)=O)o1 | i | 4.6* | i | i | 0.36 | i
CCCCN(C(=O)c1ccc(Br)o1)C1CCS(=O)(=O)C1 (stereo not given) | i | -10 | i | i | 0.36 | i
CNC[C@H](O)c1cccc(O)c1 | i | -4 | i | i | -0.21 | i
CC(C)(C)c1cc(-c2n[nH]c(=S)n2-c2ccccc2F)n[nH]1 | i | 9.1* | i | i | 0.37 | i
Cc1ccc(OCC(=O)NNC(=O)C(=O)NC(C)(C)C)cc1 | i | 3 | i | i | 1.6 | 8*
